Measured values from ChEMBL document CHEMBL1146519, “Acaricidal activity of tonka bean extracts. Synthesis and structure-activity relationships of bioactive derivatives” (J Nat Prod, 2003).

system: Dermatophagoides pteronyssinus; assay: Pesticidal activity against Dermatophagoides pteronyssinus after 24 hrs; type: functional, organism-based
How it was run: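 D. pteronyssinus reared on 90% yeast powder/10% beard shavings at 25 °C, 75% RH, dark. Compounds in absolute EtOH dried 24 h on 2 cm2 well bottoms; rims glued. 100 mites per well, 24 h at 25 °C, 75% RH, dark. Dead = no movement when prodded. Abbott-corrected mortality; EC50 by linear regression. Seven 2-fold dilutions, 0.01–0.640 g/m2, triplicate, repeated after one week.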

Compared with `O=c1ccoc2ccccc12` [CHROMONE], `O=c1ccc2ccccc2o1` [COUMARIN] is lower in EC50: 0.037 g/m2 for the first, 0.032 g/m2 for the second.

`O=C(OCc1ccccc1)c1ccc(=O)oc1` [BENZYL COUMALATE] and `O=C(OCc1ccccc1)c1ccc2oc(=O)ccc2c1` are the same in EC50: 0.495 g/m2 for the first, 0.495 g/m2 for the second.

Compared with `O=C1CC(c2ccccc2)Oc2ccccc21` (stereo unspecified) [FLAVANONE], `c1ccc(C2CCc3ccccc3O2)cc1` (stereo unspecified) [FLAVANE] is higher in EC50: 0.09 g/m2 for the first, 0.15 g/m2 for the second.

Compared with `O=c1cc(-c2ccccc2)oc2ccccc12` [FLAVONE], `O=C(OCc1ccccc1)c1cc(=O)c2ccccc2o1` is lower in EC50: 0.5 g/m2 for the first, 0.495 g/m2 for the second.

`O=C(OCc1ccccc1)c1ccccc1` [BENZYL BENZOATE] and `O=C(OCc1ccccc1)c1ccccc1O` [BENZYL SALICYLATE] are the same in EC50: 0.025 g/m2 for the first, 0.025 g/m2 for the second.

Compared with `O=Cc1cc(C(=O)OCc2ccccc2)ccc1O`, `O=C(OCc1ccccc1)c1cccc(O)c1` is higher in EC50: 0.242 g/m2 for the first, 0.495 g/m2 for the second.

First: O=C(OCc1ccccc1)c1cccc2oc(=O)ccc12
Second: O=C(OCc1ccccc1)c1cc2ccccc2oc1=O
The EC50 of the first is higher: 0.495 g/m2 for the first, 0.28 g/m2 for the second.

First: O=C1CCOc2ccccc21 [CHROMANONE]
Second: Cc1ccc2oc(=O)ccc2c1
The EC50 of the first is higher: 0.07 g/m2 for the first, 0.04 g/m2 for the second.

First: O=C(/C=C/c1ccccc1)OCc1ccccc1 [BENZYL CINNAMATE]
Second: O=C(OCc1ccccc1)c1ccc(O)cc1
The EC50 of the first is lower: 0.18 g/m2 for the first, 0.495 g/m2 for the second.

`Oc1ccccc1CCCc1ccccc1` [CHALCANE] was tested, and the EC50 was 0.31 g/m2.

In the case of `O=c1ccc2ccc(O)cc2o1` [UMBELLIFERONE], the EC50 is reported as over 1.5 g/m2.
In the case of `O=c1cc(O)c2ccccc2o1` [4-HYDROXYCOUMARINS], the EC50 is reported as over 1.5 g/m2.
